Measured values taken from article PMC5292677 (Leukemia, 2016).
“Also recorded” adds a separate entry of the source.

Experiments:
cytokines = test: PD: plasma biomarkers; format: in vivo, human
In short: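 Predose plasma was drawn on Day 1 of Cycles 1–4. Eighty-eight cytokines/proteins were quantified on a multiplexed HumanMAP v2.0 panel. Analysis covered patients with ≥1 dose, a baseline value and ≥1 evaluable post-baseline sample.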

[1] = tested on: patients with myelofibrosis; test: MF-associated symptoms; format: in vivo, human
In short: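 Symptoms were self-rated on the Myelofibrosis Symptom Assessment Form at baseline, on Day 1 of Cycles 2 and 4, then every 3 cycles, during daily oral dosing in 28-day cycles. Evaluable patients had ≥1 cycle treated and a baseline symptom score >2. Each symptom was scored for ≥50% reduction, with a subgroup of patients pretreated with a JAK2 inhibitor.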

Plasma pharmacokinetics = format: in vivo, human
In short: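 Plasma was sampled on Days 1, 8 and 29: predose and ~0.5, 1, 2, 3, 4, 6 and 8 h after oral dosing, plus 24 h on Days 1 and 29. Test compound was measured by LC-MS/MS (LLOQ 1 ng/ml). For BID regimens, AUC0–24 was taken as twice AUC0–12. Analysis covered patients with ≥1 evaluable profile.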

JAK2 = conditions: cited from earlier work
[2] = 21 patients, doses ⩾300 mg QD, following 4 cycles

Structure (SMILES): C[C@H](Nc1cc(-c2cnn(C)c2)cc(Nc2cnccn2)n1)c1ccc(F)cc1 [NS-018]
- B2M, CRP, IL-18, myeloperoxidase and TNFR2 plasma levels (cytokines; [2]): Dose-dependent downregulation
- Erythropoietin, leptin and eotaxin-1 plasma levels (cytokines; [2]): dose-dependent upregulation
- Tumor necrosis factor-α and IL-6 levels (cytokines; after 4 weeks of treatment): unchanged
- Reductions in symptom scores achieved in at least some patients ([1]; all symptoms measured): up to 100%
- Mean MF-SAF scores ([1]; by Week 4, all 8 assessed symptoms, total evaluable population): reductions in mean MF-SAF scores
- Mean MF-SAF symptom score ([1]; patients with previous JAK2 inhibitor treatment): reduction in mean score for all symptoms
- Time to maximum plasma concentration (Cmax) (Plasma pharmacokinetics; Day 8, postdosing, all dose cohorts, oral): 1 to 2 h
- Dose proportionality of systemic exposure (Plasma pharmacokinetics; based on Cmax on Day 8): approximately dose proportional
- Drug accumulation with multiple dosing (Plasma pharmacokinetics; exposure Days 8 vs 29): did not accumulate; also recorded: no evidence of drug accumulation
- half-life (Plasma pharmacokinetics; human, plasma, po): 2 to 5 h
- Selectivity for JAK2 over JAK1 (JAK2): specificity of this agent for JAK2 over JAK1
- Median inhibitory concentration (JAK2; in vitro kinase assay): subnanomolar range
